Test results published in ChEMBL document CHEMBL1124927, “Synthesis and structure-activity relationships of new 7-[3-(fluoromethyl)piperazinyl]- and -(fluorohomopiperazinyl)quinolone antibacterials” (1990).
Converted amounts (≈) assume the structure as drawn.

Legend:
Escherichia coli [1] = assay: In vitro minimal inhibitory concentration against Escherichia coli #311 (Ec(B)); format: functional
How it was run: (§1)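 Agar dilution: two-fold serial drug dilutions in Mueller–Hinton agar; plates inoculated with 1–5 × 10⁴ CFU via Steers multiple inocula replicator; incubated 18 h at 35 °C. MIC = lowest concentration preventing macroscopic growth.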

Escherichia coli [2] = assay: In vitro minimal inhibitory concentration against Escherichia coli ATCC 25922 (Ec(A)); format: functional; how it was run: as §1
Enterobacter cloacae [3] = assay: (§2) In vitro minimal inhibitory concentration against Enterobacter cloacae VGH-84-39 (Et(c)); format: functional
Morganella morganii = assay: In vitro minimal inhibitory concentration against Morganella morganii CMC-84-39 (Mn); format: functional; how it was run: as §1
Pseudomonas aeruginosa = assay: In vitro minimal inhibitory concentration against Pseudomonas aeruginosa 12-4-4 (Pa); format: functional; how it was run: as §1
Staphylococcus aureus [4] = assay: In vitro minimal inhibitory concentration against Staphylococcus aureus ATCC 29213 (Sa(B)); format: functional; how it was run: as §1
Staphylococcus aureus [5] = assay: In vitro minimal inhibitory concentration against Staphylococcus aureus Smith (MP) (Sa(A)); format: functional; how it was run: as §1
Enterococcus faecalis [6] = assay: In vitro minimal inhibitory concentration against Streptococcus faecalis UCI-85 (Sf(U)); format: functional; how it was run: as §1
Enterococcus faecalis [7] = assay: In vitro minimal inhibitory concentration Streptococcus faecalis VGH-84 (Sf(V)); format: functional; how it was run: as §1
Staphylococcus aureus [8] = assay: Median effective dose against female mice infected with Staphylococcus aureus Smith after oral administration; format: functional
How it was run: (§3)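 CD-1 female mice (20 ± 2 g) infected ip with 0.5 mL standardized bacterial suspension (E. coli #311 in trypticase–soy broth; S. aureus Smith in 5% hog gastric mucin). Dosed 0.5 h post-infection, oral or subcutaneous, 2-fold dose increments in 0.5 mL 0.2% aqueous agar; five mice per dose. 7-day survival pooled from three tests; ED50 by probit analysis, 95% confidence limits.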

Staphylococcus aureus [9] = assay: Median effective dose against female mice infected with Staphylococcus aureus Smith after subcutaneous administration; format: functional; conditions: sc; how it was run: as §3
Escherichia coli [10] = assay: animal or person; conditions: in Mus musculus, po
Escherichia coli [11] = assay: animal or person; conditions: in Mus musculus, sc
Enterobacter cloacae [12] = assay: as §2; format: functional; how it was run: as §1; remark: listed apart in the source
Escherichia coli [13] = assay: Median effective dose against female mice infected with Escherichia coli #311 after oral administration; format: functional; how it was run: as §3
Escherichia coli [14] = assay: Median effective dose against female mice infected with Escherichia coli #311 after subcutaneous administration; format: functional; conditions: sc; how it was run: as §3
[15] = Ratio of ED50 value of (po/sc) was determined for Staphylococcus aureus Smith; format: functional
How it was run: (§4)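 Oral and subcutaneous ED50 values from ip-infected CD-1 female mice (treated 0.5 h post-infection, 2-fold doses in 0.2% aqueous agar, five mice/dose, 7-day survival, three pooled tests, probit analysis); ratio taken as po ED50 divided by sc ED50, as an index of absorption.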

[16] = Ratio of ED50 value of (po/sc) was determined for Escherichia coli #311; format: functional; how it was run: as §4

Row | Compound | MIC (Escherichia coli [1]) [µg/mL] | MIC (Escherichia coli [2]) [µg/mL] | MIC (Enterobacter cloacae [3]) [µg/mL] | MIC (Morganella morganii) [µg/mL] | MIC (Pseudomonas aeruginosa) [µg/mL] | MIC (Staphylococcus aureus [4]) [µg/mL] | MIC (Staphylococcus aureus [5]) [µg/mL] | MIC (Enterococcus faecalis [6]) [µg/mL] | MIC (Enterococcus faecalis [7]) [µg/mL] | ED50 (Staphylococcus aureus [8]) [mg/kg] | ED50 (Staphylococcus aureus [9]) [mg/kg] | ED50 (Escherichia coli [10]) [mg/kg] | ED50 (Escherichia coli [11]) [mg/kg] | MIC (Enterobacter cloacae [12]) [µg/mL] | ED50 (Escherichia coli [13]; Escherichia coli, po) [mg/kg] | ED50 (Escherichia coli [14]) [mg/kg] | Ratio [15] | Ratio [16] | ED50 (Escherichia coli [13]) [mg/kg]
1 | CCn1cc(C(=O)O)c(=O)c2cc(F)c(N3CCNC(C(F)F)C3)c(F)c21 (stereo not given) | 0.5 (≈ 1.29 µM) | 0.5 (≈ 1.29 µM) | 1 (≈ 2.58 µM) | 1 (≈ 2.58 µM) | 32 (≈ 82.6 µM) | 0.25 (≈ 0.645 µM) | 0.12 (≈ 0.31 µM) | 4 (≈ 10.3 µM) | 4 (≈ 10.3 µM) |  |  |  |  |  |  |  |  |  | 
2 | O=C(O)c1cn(C2CC2)c2cc(N3CCNCC3)c(F)cc2c1=O [CIPROFLOXACIN] | ≤ 0.015 | ≤ 0.015 |  | 0.015 (≈ 0.0453 µM) |  | 1 (≈ 3.02 µM) | 0.25 (≈ 0.754 µM) | 1 (≈ 3.02 µM) | 1 (≈ 3.02 µM) | 3.8 | 0.69 | 0.49 | 0.07 |  |  |  |  |  | 
3 | O=C(O)c1cn(C2CC2)c2cc(N3CCNCC(O)C3)c(F)cc2c1=O (stereo not given) | 0.5 (≈ 1.38 µM) | 0.25 (≈ 0.692 µM) | 0.25 (≈ 0.692 µM) | 0.12 (≈ 0.332 µM) | 2 (≈ 5.53 µM) | 16 (≈ 44.3 µM) | 4 (≈ 11.1 µM) | 16 (≈ 44.3 µM) | 16 (≈ 44.3 µM) |  |  |  |  |  |  |  |  |  | 
4 | O=C(O)c1cn(-c2ccc(F)cc2)c2cc(N3CCNC(CF)C3)c(F)cc2c1=O (stereo not given) | 0.25 (≈ 0.599 µM) | 0.25 (≈ 0.599 µM) |  | 1 (≈ 2.4 µM) | 8 (≈ 19.2 µM) | 0.5 (≈ 1.2 µM) | 0.25 (≈ 0.599 µM) | 4 (≈ 9.58 µM) | 4 (≈ 9.58 µM) |  |  |  |  | 0.25 (≈ 0.599 µM) |  |  |  |  | 
5 | O=C(O)c1cn(C2CC2)c2cc(N3CCNCC(F)C3)c(F)cc2c1=O (stereo not given) | 0.03 (≈ 0.0826 µM) | 0.03 (≈ 0.0826 µM) | 0.06 (≈ 0.165 µM) | 0.06 (≈ 0.165 µM) | 2 (≈ 5.5 µM) | 1 (≈ 2.75 µM) | 0.25 (≈ 0.688 µM) | 4 (≈ 11 µM) | 4 (≈ 11 µM) |  |  |  |  |  |  |  |  |  | 
6 | CC1CN(c2cc3c(cc2F)c(=O)c(C(=O)O)cn3C2CC2)CCN1 (stereo not given) | ≤ 0.015 | ≤ 0.015 | 0.015 (≈ 0.0434 µM) | 0.03 (≈ 0.0869 µM) | 0.25 (≈ 0.724 µM) | 0.5 (≈ 1.45 µM) | 0.12 (≈ 0.347 µM) | 2 (≈ 5.79 µM) | 1 (≈ 2.9 µM) | 2.4 | 0.61 |  |  |  | 0.42 | 0.09 | 3.9 | 4.7 | 
7 | O=C(O)c1cn(C2CC2)c2cc(N3CCCNCC3)c(F)cc2c1=O | 0.03 (≈ 0.0869 µM) | 0.03 (≈ 0.0869 µM) | 0.03 (≈ 0.0869 µM) | 0.03 (≈ 0.0869 µM) | 1 (≈ 2.9 µM) | 2 (≈ 5.79 µM) | 0.25 (≈ 0.724 µM) | 2 (≈ 5.79 µM) | 1 (≈ 2.9 µM) |  |  |  |  |  |  |  |  |  | 
8 | CCn1cc(C(=O)O)c(=O)c2cc(F)c(N3CCNC(CF)C3)cc21 (stereo not given) | ≤ 0.12 | 0.12 (≈ 0.342 µM) | 0.12 (≈ 0.342 µM) | 0.12 (≈ 0.342 µM) | 32 (≈ 91.1 µM) | 0.25 (≈ 0.712 µM) | ≤ 0.12 | 4 (≈ 11.4 µM) | 2 (≈ 5.69 µM) | 6 | 2.6 |  |  |  |  | 3 | 2.3 | 1 | 2.8
9 | CCn1cc(C(=O)O)c(=O)c2cc(F)c(N3CCNC(CO)C3)cc21.Cl (stereo not given) | 1 | 2 | 1 | 0.5 | 64 | 32 | 8 | 16 | 16 |  |  |  |  |  |  |  |  |  | 
10 | O=C(O)c1cn(C2CC2)c2cc(N3CCNC(CF)C3)c(F)cc2c1=O (stereo not given) | 0.03 (≈ 0.0826 µM) | 0.06 (≈ 0.165 µM) | 0.12 (≈ 0.33 µM) | 0.12 (≈ 0.33 µM) | 2 (≈ 5.5 µM) | 0.25 (≈ 0.688 µM) | 0.12 (≈ 0.33 µM) | 2 (≈ 5.5 µM) | 1 (≈ 2.75 µM) | 2.8 | 0.94 |  |  |  | 1.2 | 0.6 | 3 | 2 | 
